In ChEMBL document CHEMBL1138539, “Synthesis of new 2-(5-substituted-3-phenyl-2-pyrazolinyl)-1,3-thiazolino[5,4-b]quinoxaline derivatives and evaluation of their antiamoebic activity” (Eur J Med Chem, 2009):

Legend:
Entamoeba histolytica [1] = assay: Antiamnesic activity against Entamoeba histolytica HM-1:IMSS after 72 hrs by trypan blue exclusion method; assay type: functional, organism-based
Summary of the method: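 Trophozoites grown in TYIS-33 medium and tested by microdilution; amoebae counted by haemocytometer, viability confirmed by trypan blue exclusion. Compounds in DMSO (1 mg/ml stock), two-fold serial dilutions, with medium blanks and untreated controls. After incubation, wells washed in warm 0.9% NaCl, methanol-fixed, eosin-stained, dye released in 0.1 N NaOH, OD 490 nm. IC50 from linear regression of % inhibition versus log dose.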

[2] = Cytotoxicity against human kidney epithelial cells after 44 hrs by MTT assay; assay type: ADME, cell-based; details: Epithelial cell
[3] = Safety index, ratio of IC50 for human kidney epithelial cells to IC50 for Entamoeba histolytica HM-1:IMSS
Entamoeba histolytica [4] = assay: Antiamoebic activity against Entamoeba histolytica HM-1:IMSS after 72 hrs by microdilution method

Compound	IC50 (Entamoeba histolytica [1])	IC50 [2]	selectivity ratio ([3]; human kidney epithelial cells)	IC50 (Entamoeba histolytica [1]; in the assay text read “Antiamoebic” for “Antiamnesic”)	IC50 (Entamoeba histolytica [4])	selectivity ratio ([3]; epithelial cell)
Cc1ccc(/C=C/C(=O)c2ccccc2)cc1	2.12 µM					
O=C(/C=C/c1ccccc1)c1ccccc1 [CHALCONE]	1.7 µM	> 50 µM	> 29.4			
Cc1ccc(C2CC(c3ccccc3)=NN2c2nc3nc4ccccc4nc3s2)cc1 (stereo not given)		> 14 µM	> 46.4	0.3 µM		
O=C(/C=C/c1ccccc1Cl)c1ccccc1		> 50 µM	> 19.2		2.6 µM	
Clc1ccccc1C1CC(c2ccccc2)=NN1c1nc2nc3ccccc3nc2s1 (stereo not given)		> 50 µM	> 26.3		1.9 µM	
CCc1ccccc1C1CC(c2ccccc2)=NN1c1nc2nc3ccccc3nc2s1 (stereo not given)	1.49 µM	> 50 µM	> 33.5			
Cc1ncc([N+](=O)[O-])n1CCO [METRONIDAZOLE]		> 100 µM			1.8 µM	> 55.6
O=C(/C=C/c1ccc(Cl)c(Cl)c1)c1ccccc1		> 50 µM	> 24.9		2.01 µM	
c1ccc(C2=NN(c3nc4nc5ccccc5nc4s3)C(c3ccccc3)C2)cc1 (stereo not given)	1.49 µM	> 50 µM	> 33.5			
Cc1cc(C)c(C2CC(c3ccccc3)=NN2C(N)=S)c(C)c1 (stereo not given)		> 50 µM	> 11.4		4.37 µM	
NC(=S)N1N=C(c2ccccc2)CC1c1c[nH]c2ccccc12 (stereo not given)	1.77 µM	> 54 µM	> 30.5			
CCc1ccccc1/C=C/C(=O)c1ccccc1	1.79 µM	> 50 µM	> 27.9			
CC(C)c1ccccc1C1CC(c2ccccc2)=NN1c1nc2nc3ccccc3nc2s1 (stereo not given)		> 50 µM	> 294		0.17 µM	
NC(=S)N1N=C(c2ccccc2)CC1c1ccccc1Cl (stereo not given)		> 50 µM	> 22.4		2.23 µM	
CC(C)c1ccccc1C1CC(c2ccccc2)=NN1C(N)=S (stereo not given)		> 50 µM	> 217		0.23 µM	
O=C(/C=C/c1c[nH]c2ccccc12)c1ccccc1	1.8 µM	> 44 µM	> 24.4			
Cc1cc(C)c(/C=C/C(=O)c2ccccc2)c(C)c1		> 50 µM	> 35.5		1.41 µM	
CC(C)c1ccccc1/C=C/C(=O)c1ccccc1	3.48 µM	> 46 µM	> 13.2			
c1ccc(C2=NN(c3nc4nc5ccccc5nc4s3)C(c3c[nH]c4ccccc34)C2)cc1 (stereo not given)	1.29 µM	> 18 µM	> 14			
Clc1cccc(C2CC(c3ccccc3)=NN2c2nc3nc4ccccc4nc3s2)c1Cl (stereo not given)		> 50 µM	> 56.2		0.89 µM	
CCc1ccccc1C1CC(c2ccccc2)=NN1C(N)=S (stereo not given)	1.61 µM	> 50 µM	> 31.1			
Cc1ccc(C2CC(c3ccccc3)=NN2C(N)=S)cc1 (stereo not given)	1.58 µM	> 50 µM	> 31.7			
NC(=S)N1N=C(c2ccccc2)CC1c1ccccc1 (stereo not given)	1.61 µM	> 50 µM	> 31.1			
Cc1cc(C)c(C2CC(c3ccccc3)=NN2c2nc3nc4ccccc4nc3s2)c(C)c1 (stereo not given)		> 35 µM	> 10.8		3.2 µM	
